An excerpt weighted towards active compounds, which were near 2.9% of everything screened.
CAL PDZ FP-1 – blocks peptide binding to the human CAL PDZ domain; Q9HD26; purified CAL PDZ, TMR-peptide fluorescence polarization, 1 h; inhibition, % at 24.9 µM; actives 0.92% (n = 300,000); AID 602252;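 active = mean inhibition of at least 30% with at least half of replicates also reaching 30%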;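 also: 0% = DMSO neutral control and 100% = excess unlabeled competitor peptide PRC23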
CAL PDZ FP-2 – blocks peptide binding to human CAL PDZ domain | Q9HD26 | purified CAL PDZ, TMR-peptide fluorescence polarization, 1 h | inhibition, % at 20 µM | actives 0.02% (n = 330,000) | AID 504414;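 active = highest replicate inhibition of at least 40%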;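 also: plate controls were DMSO neutral control wells for no effect and unlabeled competitor peptide control wells for full effect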
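Test system: purified CerCALP PDZ construct; Compound dosing: one concentration, 20 µM compound; Also added: TMR-labelled reporter peptide T*-PRC34 bound in PDZ groove; Read-out: inhibition from polarization loss; Controls: unlabelled peptide and DMSO controls; Signal: FP readout, S and P plane fluorescence; Incubation: 1 h at RT.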
SIRT5 inh – inhibitors of human sirtuin-5 desuccinylase; Q9NXA8; Purified SirT5, succinyl-peptide AMC, trypsin-coupled fluorescence; inhibition, % at 15 µM; actives 1.1% (n = 330,000); AID 652115; in the data active = inhibition above about 15%
Target sequence (Q9NXA8 whole entry, looked up): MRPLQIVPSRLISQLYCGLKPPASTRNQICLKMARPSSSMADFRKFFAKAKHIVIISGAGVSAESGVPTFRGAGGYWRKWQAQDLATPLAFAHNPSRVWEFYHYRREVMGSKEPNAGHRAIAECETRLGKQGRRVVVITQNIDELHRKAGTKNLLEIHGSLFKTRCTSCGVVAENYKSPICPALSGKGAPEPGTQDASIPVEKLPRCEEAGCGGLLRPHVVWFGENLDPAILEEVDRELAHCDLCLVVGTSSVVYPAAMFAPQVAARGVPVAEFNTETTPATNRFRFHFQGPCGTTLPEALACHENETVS
ERAP1 HTS inh – blocks human ERAP1 aminopeptidase activity; recombinant ERAP1, Leu-AMC fluorescence, 60 min; inhibition, % at 10.7 µM; actives 0.15% (n = 340,000); AID 652197;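 active = mean replicate inhibition of at least 30%, or all replicates individually reaching that 30% level; inactive = mean below 30% and not every replicate reaching it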;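 also: 0% = neutral control wells and 100% = L-leucinethiol positive control wells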
DENV2 CPE – protects cells from dengue virus 2 cytopathic effect. DENV2-infected cells, cytopathic effect rescue, plate reader. CPE inhibition, % at 9.99 µM. actives 1.7% (n = 350,000); in the data active = CPE inhibition above about 20%, passing the limit was not always enough; tested in BHK-21 cells;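 also: 0% = median of neutral control wells and 100% = median of positive control wells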
S100A4 inh HTS – inhibitors of human S100A4 binding to myosin IIA peptide; S100A4/TAMRA-MyoIIA peptide fluorescence polarization; actives 0.14% (n = 360,000); AID 652163; inhibition, % at 10.7 µM; P26447;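 active = mean inhibition of at least 70% across replicates, with every replicate also reaching that level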
Target sequence (P26447 whole entry, looked up): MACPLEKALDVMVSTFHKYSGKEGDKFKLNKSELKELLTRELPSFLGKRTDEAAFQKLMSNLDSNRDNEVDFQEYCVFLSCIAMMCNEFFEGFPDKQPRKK
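Material: S100A4 monomer protein / Buffer or medium: 50 mM HEPES pH 7.2, 10 mM CaCl2, 100 mM KCl / Times: 5 min incubation before reading / Benchmarks: neutral control DMSO, positive control TFP / Reagent: labelled myosin peptide probe, 5 nM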
Starred values were filed as active, the others as inactive; ! = not active in a repeat.

Screening O=C(Nc1ccc(F)cc1)Nn1cnnc1 returned CAL PDZ FP-1 -9, CAL PDZ FP-2 0, SIRT5 inh -1, ERAP1 HTS inh 1, DENV2 CPE 5 and S100A4 inh HTS 0.
`O=[N+]([O-])/C(=C\Nc1ccccc1Cl)S(=O)(=O)c1ccccc1` gave CAL PDZ FP-1 -1 and CAL PDZ FP-2 0.
Cc1noc(C)c1NC(=O)N(C)C[C@@H]1Oc2ccc(NC(=O)NC3CCCCC3)cc2CC(=O)N([C@H](C)CO)C[C@H]1C was read as SIRT5 inh 0, ERAP1 HTS inh 0, DENV2 CPE 32* and S100A4 inh HTS 2.
Screening C[C@@H]1CCCCO[C@H](CN(C)C(=O)CCCN(C)C)[C@@H](C)CN([C@H](C)CO)C(=O)c2cc(NC(=O)CCCN(C)C)ccc2O1 returned SIRT5 inh 2, ERAP1 HTS inh -4, DENV2 CPE 20* and S100A4 inh HTS 1.
COc1ccccc1CNC(=O)C[C@H]1C[C@@H]2c3cc(N(C)C)ccc3O[C@@H]2[C@@H](CO)O1 was read as SIRT5 inh 2, ERAP1 HTS inh 1, DENV2 CPE 7 and S100A4 inh HTS -14.
CNC[C@H]1Oc2c(NC(=O)c3ccc(-c4nccs4)cc3)cccc2C(=O)N([C@H](C)CO)C[C@H]1C was read as SIRT5 inh 28*, ERAP1 HTS inh 2, DENV2 CPE 41* and S100A4 inh HTS -24.
N#CC1=C(N)C(C#N)(C#N)[C@H](c2cccnc2)[C@H]2CN(C(=O)OCc3ccccc3)CC=C12 was read as CAL PDZ FP-1 -3, CAL PDZ FP-2 -3, SIRT5 inh 16*, ERAP1 HTS inh -6, DENV2 CPE -1 and S100A4 inh HTS 1.
Screening COc1ccccc1-c1cc(C(F)(F)F)nc(S(=O)(=O)CCCC(=O)Nc2cc(C)on2)n1 returned CAL PDZ FP-1 2 and CAL PDZ FP-2 -2.
CC(C)NC(=O)N1CC(=O)N2[C@H](CO)[C@@H](c3ccc(C#CCN(C)C)cc3)[C@H]2C1 was read as SIRT5 inh -1, ERAP1 HTS inh -4, DENV2 CPE -4 and S100A4 inh HTS 2.
`Cc1cccc(-c2ccc([C@H]3[C@H]4CN(S(=O)(=O)c5cccc(C)c5)CCCCN4[C@H]3CO)cc2)c1` gave SIRT5 inh 13, ERAP1 HTS inh -3, DENV2 CPE 29* and S100A4 inh HTS -3.
CCOC(=O)C1=C[C@@H](c2ccccc2)N(S(=O)(=O)c2ccc(C)cc2)[C@H]1c1ccccc1Cl was read as SIRT5 inh 23*, ERAP1 HTS inh 14, DENV2 CPE 7 and S100A4 inh HTS -2.
For Cc1cc(NS(=O)(=O)c2c(C(=O)N3CCOCC3)c(C)n(C)c2C)ccc1Br the results were CAL PDZ FP-1 78*, CAL PDZ FP-2 -1, SIRT5 inh 0, ERAP1 HTS inh 0, DENV2 CPE 3 and S100A4 inh HTS 2.
`CCOC(=O)N1CCN(C(=O)CNC(=O)C23CC4CC(CC(C4)C2)C3)CC1` gave CAL PDZ FP-1 -2, CAL PDZ FP-2 1, SIRT5 inh 2, ERAP1 HTS inh -1, DENV2 CPE 6 and S100A4 inh HTS -4.
`C[C@H](CO)N1C[C@H](C)[C@@H](CN(C)CC2CCCCC2)Oc2ccc(NC(=O)C3CCCCC3)cc2C1=O` gave SIRT5 inh 1, ERAP1 HTS inh -1, DENV2 CPE 23* and S100A4 inh HTS 3.
For CC1CCC/C(=C\Nc2ccc(C(=O)O)c(O)c2)C1=O (centres undefined) the results were CAL PDZ FP-1 -4, CAL PDZ FP-2 -2, SIRT5 inh 29*, DENV2 CPE -3 and S100A4 inh HTS 1.
COc1ccc(NC(=O)N[C@H]2CC[C@@H](CCn3cc(C4(O)CCCC4)nn3)O[C@@H]2CO)cc1 was read as SIRT5 inh 0, ERAP1 HTS inh 2, DENV2 CPE 93* and S100A4 inh HTS 4.
For CC(C)(SC(=S)N1CCCCCC1)C(=O)O the results were CAL PDZ FP-1 -18, CAL PDZ FP-2 0, SIRT5 inh -7, ERAP1 HTS inh -3, DENV2 CPE 13 and S100A4 inh HTS 1.
CO[C@@H]1CN(C)C(=O)c2ccc(NC(=O)c3ccccc3)cc2OC[C@@H](C)N(C(=O)CN(C)C)C[C@@H]1C was read as SIRT5 inh -1, ERAP1 HTS inh 1, DENV2 CPE 8 and S100A4 inh HTS -4.
For Cc1nc2ccccc2c2oc(C(=O)NCCCN3CCCC3=O)cc12 the results were CAL PDZ FP-2 1, SIRT5 inh 0, ERAP1 HTS inh 0, DENV2 CPE 3 and S100A4 inh HTS 6.
N#Cc1c(N)c(C#N)c(-c2ccc(O)cc2)c2c1CCCC2 was read as CAL PDZ FP-1 75* and CAL PDZ FP-2 -2.
`CS(=O)(=O)N1CC2(C1)[C@@H](c1ccccc1)[C@@H](CO)N2CC1CCCC1` gave SIRT5 inh 3, ERAP1 HTS inh 0, DENV2 CPE -7 and S100A4 inh HTS -2.
`COc1ccc(NC(=O)N(C)C[C@H]2OCCCC[C@@H](C)Oc3ccc(NS(=O)(=O)c4ccccc4)cc3C(=O)N([C@H](C)CO)C[C@@H]2C)cc1` gave SIRT5 inh 0, ERAP1 HTS inh -1, DENV2 CPE -1 and S100A4 inh HTS 2.
Screening COc1ccc(C2C(C(=O)N3CCOCC3)CCC(=O)N2c2ccc(OC)cc2)cc1 (centres undefined) returned CAL PDZ FP-1 108* and CAL PDZ FP-2 -1.
Cc1ccc(S(=O)(=O)Nc2cccc3c2O[C@H](CN(C)Cc2ccc4c(c2)OCO4)[C@H](C)CN([C@H](C)CO)C3=O)cc1 was read as SIRT5 inh -4, ERAP1 HTS inh 0, DENV2 CPE -2 and S100A4 inh HTS -25.
For C[C@@H]1CN([C@H](C)CO)C(=O)c2cc(C#CC3CC3)cnc2O[C@H]1CN(C)C(=O)c1ccc(F)cc1 the results were SIRT5 inh 5, ERAP1 HTS inh 1, DENV2 CPE 0 and S100A4 inh HTS -10.
Screening CO[C@@H]1CN(C)C(=O)c2ccc(NC(=O)Cc3ccccc3)cc2OC[C@H](C)N(C(C)=O)C[C@H]1C returned SIRT5 inh -3, ERAP1 HTS inh -2, DENV2 CPE -5 and S100A4 inh HTS 16.
For C[C@H](CO)N1C[C@H](C)[C@@H](CN(C)S(C)(=O)=O)Oc2ccc(NS(C)(=O)=O)cc2C1=O the results were SIRT5 inh -13, ERAP1 HTS inh 2, DENV2 CPE -2 and S100A4 inh HTS -3.
